Results as given in paper PMC7388746 (Toxicon : official journal of the International Society on …, 2020).
Positions of bridges follow the written chain, without caps; N, C: chain ends. Residues, ends and D or L forms follow the SMILES beside them.

Experiments:
TRPV1 [1] = conditions: animal studies, ref Kaszas et al., 2012, Lebovitz et al.; cited from earlier work
TRPV1 [2] = conditions: cited from earlier work
TRPV2 = experiment: Whole-cell patch-clamp of TRPV2; format: cell-based; conditions: n = 4
Method in brief: (§1)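 Channels transiently expressed in HEK293T cells (DMEM, 10% FBS, 37 °C, 5% CO2; Lipofectamine 3000) and recorded 24–48 h after transfection. Whole-cell, ~4 MΩ pipettes, 60% series-resistance compensation. Bath and pipette: 130 mM NaCl, 10 mM glucose, 0.2 mM EDTA, 3 mM HEPES pH 7.2. Sampled 10 kHz, filtered 2.9 kHz, 22 °C, rapid gravity perfusion. Mean ± SEM.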

[3] = target: T1, TRPV1 channels expressed in HEK293T cells (murine TRPV1, E571A, C-terminal eYFP) (Mus musculus, UniProt Q704Y3, E571A); experiment: Patch-clamp activation of TRPV1, extracellular perfusion; format: cell-based
[4] = target: T1, TRPV1 channels expressed in HEK293T cells (murine TRPV1, E571A, C-terminal eYFP); experiment: Single-channel recording of TRPV1; format: cell-based; conditions: outside-out; 300 μM RhTx2, on first perfusion
TRPV3 = experiment: Whole-cell patch-clamp of TRPV3; format: cell-based; conditions: n = 4
Method in brief: as §1

[5] = target: T1, TRPV1 channels expressed in HEK293T cells (murine TRPV1, E571A, C-terminal eYFP); experiment: TRPV1 desensitization on prolonged application and recovery; format: cell-based; conditions: RhTx2 300 μM vs RhTx 10 μM
[6] = target: T1, TRPV1 channels expressed in HEK293T cells (murine TRPV1, E571A, C-terminal eYFP); experiment: Inside-out patch-clamp of TRPV1, intracellular perfusion; format: cell-based

T1 sequence (Q704Y3 whole entry E571A, the tested form may be a part): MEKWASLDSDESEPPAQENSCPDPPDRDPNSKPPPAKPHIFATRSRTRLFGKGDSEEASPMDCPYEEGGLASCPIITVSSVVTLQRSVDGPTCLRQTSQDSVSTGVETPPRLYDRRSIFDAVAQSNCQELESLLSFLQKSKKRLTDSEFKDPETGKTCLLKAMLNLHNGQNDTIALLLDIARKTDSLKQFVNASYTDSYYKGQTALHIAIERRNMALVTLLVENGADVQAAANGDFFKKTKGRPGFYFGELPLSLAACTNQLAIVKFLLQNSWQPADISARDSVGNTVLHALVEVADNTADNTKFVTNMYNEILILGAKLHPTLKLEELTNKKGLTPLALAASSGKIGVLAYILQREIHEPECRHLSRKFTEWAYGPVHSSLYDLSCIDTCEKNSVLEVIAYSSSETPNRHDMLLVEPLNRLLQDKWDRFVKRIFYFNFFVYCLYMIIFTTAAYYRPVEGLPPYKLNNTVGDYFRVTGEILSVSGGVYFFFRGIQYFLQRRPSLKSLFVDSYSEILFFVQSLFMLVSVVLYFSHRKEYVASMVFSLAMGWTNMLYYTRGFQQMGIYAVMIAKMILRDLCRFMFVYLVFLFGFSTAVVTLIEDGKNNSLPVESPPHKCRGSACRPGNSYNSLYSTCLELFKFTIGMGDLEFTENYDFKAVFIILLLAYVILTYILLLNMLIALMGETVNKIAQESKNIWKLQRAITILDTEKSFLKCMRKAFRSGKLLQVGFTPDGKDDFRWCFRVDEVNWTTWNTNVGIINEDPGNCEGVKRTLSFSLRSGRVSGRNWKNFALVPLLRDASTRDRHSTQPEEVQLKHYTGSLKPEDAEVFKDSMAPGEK

## CCOC(=O)C1=C(c2ccccc2)NC(C)=C(C(=O)SCCOC)C1CC (stereo not drawn) [MRS1477]
TRPV1 [1]
  analgesic effect and side effects, literature (in words): analgesic effects without side effects such as hyperthermia
TRPV1 [2]; ref Kaszas et al., 2012, Lebovitz et al.
  TRPV1 allosteric modulation, literature (in words): positively and allosterically modulate the ligand activation of TRPV1

## CC[C@H](C)[C@H](NC(=O)[C@@H]1CSSC[C@@H]2NC(=O)[C@H]([C@@H](C)O)NC(=O)[C@H](C(C)C)NC(=O)CNC(=O)[C@H](CC(N)=O)NC(=O)[C@@H](NC(=O)[C@@H]3CCCN3C(=O)[C@H](CC(N)=O)NC(=O)[C@H](CC(N)=O)NC(=O)[C@H](CC(C)C)NC(=O)[C@H](Cc3ccc(O)cc3)NC(=O)[C@H](CCCCN)NC(=O)[C@H](CO)NC(=O)[C@@H](N)CC(N)=O)CSSC[C@H](NC(=O)[C@H](CCCNC(=N)N)NC(=O)[C@H](Cc3ccc(O)cc3)NC(=O)CNC(=O)[C@H](CO)NC(=O)[C@@H]3CCCN3C2=O)C(=O)N[C@@H](CO)C(=O)N[C@@H]([C@@H](C)CC)C(=O)N[C@@H](C(C)C)C(=O)N[C@@H](CC(=O)O)C(=O)N[C@@H](CCCCN)C(=O)N[C@@H](CCC(N)=O)C(=O)N1)C(=O)N[C@@H](CCCCN)C(=O)N[C@@H](CCCCN)C(=O)N[C@@H](CCC(=O)O)C(=O)O [RhTx2] (H-NSKYLNNPCNGVTCPSGYRCSIVDKQCIKKE-OH; disulfide 9-20, 14-27; N-terminus and C-terminus assumed)
TRPV2
  current activation in TRPV2 compared with TRPV1 (in words): much smaller
[3]; EC50 of RhTx2 relative to RhTx, apparent binding affinity much lower
  change in EC50, RhTx2 vs RhTx (fold): ~100 fold
[3]; TRPV1 vs TRPV2 and TRPV3, whole-cell, n = 4 per channel
  selectivity (in words): selective for TRPV1 channel
[3]; perfused from extracellular side, whole-cell recording, HEK293T
  TRPV1 activation (in words): robustly activated TRPV1
[4]
  initial single-channel opening (in words): strong channel opening
TRPV3
  current activation in TRPV3 compared with TRPV1 (in words): much smaller
[5]
  steady state open probability in the desensitized state (in words): significantly lower than that of RhTx

## CC[C@H](C)[C@H](NC(=O)[C@@H]1CSSC[C@@H]2NC(=O)[C@H]([C@@H](C)O)NC(=O)[C@H](C(C)C)NC(=O)CNC(=O)[C@H](CC(N)=O)NC(=O)[C@@H](NC(=O)[C@@H]3CCCN3C(=O)[C@H](CC(N)=O)NC(=O)[C@H](CC(N)=O)NC(=O)[C@@H](N)CC(C)C)CSSC[C@H](NC(=O)[C@H](CCCNC(=N)N)NC(=O)[C@H](Cc3ccc(O)cc3)NC(=O)CNC(=O)[C@H](CO)NC(=O)[C@@H]3CCCN3C2=O)C(=O)N[C@@H](CO)C(=O)N[C@@H]([C@@H](C)CC)C(=O)N[C@@H](C(C)C)C(=O)N[C@@H](CC(=O)O)C(=O)N[C@@H](CCCCN)C(=O)N[C@@H](CCC(N)=O)C(=O)N1)C(=O)N[C@@H](CCCCN)C(=O)N[C@@H](CCCCN)C(=O)N[C@@H](CCC(=O)O)C(=O)O [RhTx] (H-LNNPCNGVTCPSGYRCSIVDKQCIKKE-OH; disulfide 5-16, 10-23; N-terminus and C-terminus assumed)
TRPV1 [2]; ref Yang et al., 2015, Luo et al., 2019
  mechanism of TRPV1 desensitization, literature (in words): mechanistically similar to the heat desensitization
TRPV1 [2]; ref Yang et al., 2015
  TRPV1 activation, literature (in words): strongly activates TRPV1
  binding site on TRPV1, literature (in words): binds to the outer pore region above the pore helix

## COc1cc(CNC(=O)CCCC/C=C/C(C)C)ccc1O [capsaicin]
[6]
  TRPV1 activation by intracellular application (in words): robustly activated

## Oc1cc2c(cc1O)CN(C(=S)NCCc1ccc(Cl)cc1)CCC2 [capsazepine]
[3]
  block of RhTx2 activation of TRPV1 (in words): cannot be blocked
TRPV1 [2]; ref Cao et al., 2013, Yang et al., 2015
  mode of inhibition vs capsaicin, literature (in words): competitive inhibitor
